Source: ChEMBL document CHEMBL3526065, “Metabolism of [6]-shogaol in mice and in cancer cells” (Drug Metab Dispos, 2012)

Legend:
[1] = Drug level in C57BL/6J mouse feces treated with [6]-shogaol at 200 mg/kg, po by HPLC-ECD analysis relative to control; assay type: ADME, organism-based; parameters: dose 200 mg/kg, route oral; details: in vivo
Procedure, shortened: (§1)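 Female C57BL/6J mice gavaged once with 200 mg/kg in corn oil, or corn oil alone (n = 5 each). 24-h feces collected in metabolic cages. Feces extracted by sonication 90 min in MeOH/H2O (50/50) + 0.1% acetic acid, centrifuged, diluted fivefold. Analysed by HPLC with electrochemical array detection (Gemini C18, phosphate/acetonitrile/THF gradient), compared against vehicle controls.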

[2] = Drug metabolism in human HCT116 cells assessed as retention time treated with 10 uM [6]-shogaol after 24 hrs by HPLC-ECD analysis; assay type: ADME, cell-based; details: hct-116, 24 h
Procedure, shortened: (§2)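 Cells (1.0 × 10⁶) attached 24 h in six-well plates, then exposed to 10 μM final in McCoy's 5A with 10% FBS. Extracted with equal volume acetonitrile, diluted 5-fold, analysed by HPLC with electrochemical detection.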

[3] = Antioxidant activity assessed as DPPH radical scavenging activity; assay type: physicochemical
[4] = Drug recovery in C57BL/6J mouse urine assessed as sulfated form of metabolite formation at 200 mg/kg, po by HPLC-ECD analysis; assay type: ADME, organism-based; parameters: dose 200 mg/kg, route oral; details: in vivo
Procedure, shortened: (§3)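 Female C57BL/6J mice gavaged with 200 mg/kg in corn oil or vehicle (n = 5); 24-h urine collected in metabolic cages. 50 μl urine deproteinized with MeOH. Analysis with and without deconjugation.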

[5] = Drug metabolism in human HCT116 cells assessed as 1-(4'-hydroxy-3'-methoxyphenyl)-4-decen-3-ol formation at 10 uM after 24 hrs by HPLC-ECD analysis; assay type: ADME, cell-based; details: hct-116, 24 h; procedure, shortened: as §2
[6] = Cytotoxicity against human HCT116 cells assessed as growth inhibition after 24 hrs by MTT assay; assay type: functional, cell-based; details: HCT-116, 24 h
Procedure, shortened: (§4)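 Cells seeded at 3000/well, attached 24 h at 37°C, then exposed to test agents (0–80 μM, 0.1% DMSO final) for 24 h in McCoy's 5A with 10% FBS. Medium replaced with 2.41 mM MTT for 3 h at 37°C; formazan dissolved in DMSO, absorbance 550 nm. Viability as percentage of DMSO control; mean ± S.D., n = 6.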

[7] = Drug excretion in C57BL/6J mouse feces assessed as 5-cysteinyl-[6]-shogaol formation at 200 mg/kg, po by HPLC-ECD analysis relative to control; assay type: ADME, organism-based; parameters: dose 200 mg/kg, route oral; details: in vivo; procedure, shortened: as §1
Plasma [8] = assay: Drug metabolism in A/J mouse plasma assessed as glucuronidated form of metabolite formation at 200 mg/kg, po after 2 to 4 hrs by LC/MS analysis; details: in vivo
[9] = Drug metabolism in human HCT116 cells assessed as 1-(4'-hydroxy-3'-methoxyphenyl)-decan-3-ol formation at 10 uM after 24 hrs by HPLC-ECD analysis; assay type: ADME, cell-based; details: hct-116, 24 h; procedure, shortened: as §2
[10] = Drug recovery in C57BL/6J mouse urine assessed as glucuronidated form of metabolite formation at 200 mg/kg, po by LC/MS analysis; assay type: ADME, organism-based; parameters: dose 200 mg/kg, route oral; details: in vivo; procedure, shortened: as §3
Plasma [11] = assay: Drug metabolism in A/J mouse plasma assessed as glucuronidated form of metabolite formation at 200 mg/kg, po after 2 to 4 hrs by HPLC-ECD analysis; details: in vivo
HCT-116 [12] = assay: Induction of apoptosis in human HCT116 cells assessed as apoptotic cells at 20 uM after 24 hrs by TUNEL assay; assay type: functional
Procedure, shortened: (§5)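 HCT-116 or H-1299 cells seeded at 1.0 × 10⁵/well, after 24 h exposed for 24 h to compound (10–80 μM) or DMSO control. Cells were proteinase K-pretreated, formaldehyde-fixed, and slide-mounted for peroxidase TUNEL staining. Ten fields per slide counted at 400×; brown-nucleus cells given as percentage of total cells; mean ± S.E., n = 10.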

[13] = Cytotoxicity against human H1299 cells assessed as growth inhibition after 24 hrs by MTT assay; assay type: functional, cell-based; details: NCI-H1299, 24 h; procedure, shortened: as §4
HT-29 [14] = assay: Drug metabolism in human HT-29 cells assessed as 1-(4'-hydroxy-3'-methoxyphenyl)-decan-3-ol formation at 10 uM by HPLC-ECD analysis; assay type: ADME, cell-based; details: ht-29, 10 µM; procedure, shortened: as §2
[15] = Drug excretion in C57BL/6J mouse feces assessed as 5-N-acetylcysteinyl-[6]-shogaol formation at 200 mg/kg, po by HPLC-ECD analysis relative to control; assay type: ADME, organism-based; parameters: dose 200 mg/kg, route oral; details: in vivo; procedure, shortened: as §1
NCI-H1299 [16] = assay: Induction of apoptosis in human H1299 cells assessed as apoptotic cells at 10 uM after 24 hrs by TUNEL assay; assay type: functional; procedure, shortened: as §5
[17] = Drug excretion in C57BL/6J mouse feces assessed as (2R)-2-acetamido-3-(3-hydroxy-1-(4-hydroxy-3-methoxyphenyl)decan-5-ylthio)propanoic acid formation at 200 mg/kg, po by HPLC-ECD analysis relative to control; assay type: ADME, organism-based; parameters: dose 200 mg/kg, route oral; details: in vivo; procedure, shortened: as §1
[18] = Drug metabolism in mouse CL-13 cells assessed as 1-(4'-hydroxy-3'-methoxyphenyl)-decan-3-ol formation at 10 uM after 24 hrs by HPLC-ECD analysis; assay type: ADME, cell-based; details: cl-13, 24 h; procedure, shortened: as §2
[19] = Drug excretion in C57BL/6J mouse feces assessed as 5-methylthio-1-(4'-hydroxy-3'-methoxyphenyl)-decan-3-ol formation at 200 mg/kg, po by HPLC-ECD analysis relative to control; assay type: ADME, organism-based; parameters: dose 200 mg/kg, route oral; details: in vivo; procedure, shortened: as §1
[20] = Drug excretion in C57BL/6J mouse feces assessed as 1-(4'-hydroxy-3'-methoxyphenyl)-decan-3-one formation at 200 mg/kg, po by HPLC analysis relative to control; assay type: ADME, organism-based; parameters: dose 200 mg/kg, route oral; details: in vivo; procedure, shortened: as §1
[21] = Drug excretion in C57BL/6J mouse feces assessed as 5-methylthio-1-(4'-hydroxy-3'-methoxyphenyl)-decan-3-one formation at 200 mg/kg, po by HPLC analysis relative to control; assay type: ADME, organism-based; parameters: dose 200 mg/kg, route oral; details: in vivo; procedure, shortened: as §1
[22] = Drug metabolism in human HCT116 cells assessed as 1-(4'-hydroxy-3'-methoxyphenyl)-decan-3-one formation at 10 uM after 24 hrs by HPLC-ECD analysis; assay type: ADME, cell-based; details: hct-116, 24 h; procedure, shortened: as §2
[23] = Drug metabolism in human H1299 cells assessed as 1-(4'-hydroxy-3'-methoxyphenyl)-decan-3-ol formation at 10 uM after 24 hrs by HPLC-ECD analysis; assay type: ADME, cell-based; details: nci-h1299, 24 h; procedure, shortened: as §2
[24] = Drug recovery in C57BL/6J mouse urine assessed as glucuronidated form of metabolite formation at 200 mg/kg, po by HPLC-ECD analysis; assay type: ADME, organism-based; parameters: dose 200 mg/kg, route oral; details: in vivo; procedure, shortened: as §3
HCT-116 [25] = assay: Induction of apoptosis in human HCT116 cells assessed as apoptotic cells at 10 uM after 24 hrs by TUNEL assay; assay type: functional; procedure, shortened: as §5
HT-29 [26] = assay: Drug metabolism in human HT-29 cells assessed as 1-(4'-hydroxy-3'-methoxyphenyl)-decan-3-one formation at 10 uM by HPLC-ECD analysis; assay type: ADME, cell-based; details: ht-29, 10 µM; procedure, shortened: as §2
NCI-H1299 [27] = assay: Induction of apoptosis in human H1299 cells assessed as apoptotic cells at 20 uM after 24 hrs by TUNEL assay; assay type: functional; procedure, shortened: as §5
[28] = Drug metabolism in mouse CL-13 cells assessed as 1-(4'-hydroxy-3'-methoxyphenyl)-decan-3-one formation at 10 uM by HPLC-ECD analysis; assay type: ADME, cell-based; details: cl-13, 10 µM; procedure, shortened: as §2
[29] = Drug excretion in C57BL/6J mouse feces assessed as 2-((2R)-2-amino-3-(3-hydroxy-1-(4-hydroxy-3-methoxyphenyl)decan-5-ylthio)propanamido)acetic acid formation at 200 mg/kg, po by HPLC-ECD analysis relative to control; assay type: ADME, organism-based; parameters: dose 200 mg/kg, route oral; details: in vivo; procedure, shortened: as §1
[30] = Drug recovery in C57BL/6J mouse urine assessed as sulfated form of metabolite formation at 200 mg/kg, po by LC/MS analysis; assay type: ADME, organism-based; parameters: dose 200 mg/kg, route oral; details: in vivo; procedure, shortened: as §3
[31] = Drug excretion in C57BL/6J mouse feces assessed as (2R)-2-amino-3-(3-hydroxy-1-(4-hydroxy-3-methoxyphenyl)decan-5-ylthio)propanoic acid formation at 200 mg/kg, po by HPLC-ECD analysis relative to control; assay type: ADME, organism-based; parameters: dose 200 mg/kg, route oral; details: in vivo; procedure, shortened: as §1
Plasma [32] = assay: Drug metabolism in A/J mouse plasma assessed as sulfated form of metabolite formation at 200 mg/kg, po after 2 to 4 hrs by HPLC analysis; details: in vivo
Plasma [33] = assay: Drug metabolism in C57BL/6J mouse plasma assessed as sulfated form of metabolite formation at 200 mg/kg, po after 2 to 4 hrs by LC/MS analysis; assay type: ADME, organism-based; parameters: dose 200 mg/kg, route oral; details: in vivo
[34] = Drug excretion in C57BL/6J mouse feces assessed as 1-(4'-hydroxy-3'-methoxyphenyl)-decan-3-ol formation at 200 mg/kg, po by HPLC-ECD analysis relative to control; assay type: ADME, organism-based; parameters: dose 200 mg/kg, route oral; details: in vivo; procedure, shortened: as §1
[35] = Drug excretion in C57BL/6J mouse feces assessed as 3',4'-dihydroxyphenyl-decan-3-one formation at 200 mg/kg, po by HPLC-ECD analysis relative to control; assay type: ADME, organism-based; parameters: dose 200 mg/kg, route oral; details: in vivo; procedure, shortened: as §1
[36] = Drug excretion in C57BL/6J mouse feces assessed as 1-(4'-hydroxy-3'-methoxyphenyl)-4-decen-3-ol formation at 200 mg/kg, po by HPLC-ECD analysis relative to control; assay type: ADME, organism-based; parameters: dose 200 mg/kg, route oral; details: in vivo; procedure, shortened: as §1
[37] = Drug metabolism in human H1299 cells assessed as 1-(4'-hydroxy-3'-methoxyphenyl)-decan-3-one formation at 10 uM after 24 hrs by HPLC-ECD analysis; assay type: ADME, cell-based; details: nci-h1299, 24 h; procedure, shortened: as §2
[38] = Drug excretion in C57BL/6J mouse feces assessed as 5-methoxy-1-(4'-hydroxy-3'-methoxyphenyl)-decan-3-one formation at 200 mg/kg, po by HPLC-ECD analysis relative to control; assay type: ADME, organism-based; parameters: dose 200 mg/kg, route oral; details: in vivo; procedure, shortened: as §1

CCCCCC(CC(O)CCc1ccc(O)c(OC)c1)SCC(N)C(=O)O (centres undefined)
Drug excretion [1]: metabolite_detected

CCCCCC(CC(=O)CCc1ccc(O)c(OC)c1)SCC(N)C(=O)O (centres undefined)
Drug excretion [1]: metabolite_detected

CCCCCC(CC(O)CCc1ccc(O)c(OC)c1)SC (centres undefined)
Drug excretion [1]: metabolite_detected

CCCCCC(CC(=O)CCc1ccc(O)c(OC)c1)SC[C@H](NC(=O)CC[C@H](N)C(=O)O)C(=O)NCC(=O)O (some centres undefined)
Retention_time [2]: 14.5 min

CCCCCCCC(=O)CCc1ccc(O)c(O)c1
Drug excretion [1]: metabolite_detected

CCCCCC(CC(=O)CCc1ccc(O)c(OC)c1)SC (centres undefined)
Drug excretion [1]: metabolite_detected

CCCCCCCCC[C@H](O)CC(=O)CCc1ccc(O)c(OC)c1
IC50 [3]: 12 µM

CCCCC[C@H](O)CC(=O)CCc1ccc(O)c(OC)c1 [GINGEROL]
IC50 [3]: 28 µM

CCCCC/C=C/C(=O)CCc1ccc(O)c(OC)c1 [SHOGAOL]
Drug recovery [4]: metabolite_detected | Drug metabolism [5]: metabolite_detected | IC50 [6]: 18.7 µM | Drug excretion [7]: metabolite_detected | Drug metabolism (Plasma [8]): metabolite_detected | Drug metabolism [9]: metabolite_detected | Drug recovery [10]: metabolite_detected | Drug metabolism (Plasma [11]): metabolite_detected | Activity (HCT-116 [12]): 31.2% | IC50 [13]: 16.9 µM | Drug metabolism (HT-29 [14]): metabolite_detected | Drug excretion [15]: metabolite_detected | Activity (NCI-H1299 [16]): 5.2% | Drug excretion [17]: metabolite_detected | Drug metabolism [18]: metabolite_detected | Drug excretion [19]: metabolite_detected | Drug excretion [20]: metabolite_detected | Drug excretion [21]: metabolite_detected | Drug metabolism [22]: metabolite_detected | Drug metabolism [23]: metabolite_detected | Drug recovery [24]: metabolite_detected | Activity (HCT-116 [25]): 10.3% | Drug metabolism (HT-29 [26]): metabolite_detected | Activity (NCI-H1299 [27]): 31.6% | IC50 [3]: 8 µM | Drug metabolism [28]: metabolite_detected | Drug excretion [29]: metabolite_detected | Drug recovery [30]: metabolite_detected | Drug excretion [31]: metabolite_detected | Drug metabolism (Plasma [32]): metabolite_detected | Drug metabolism (Plasma [33]): metabolite_detected | Drug excretion [34]: metabolite_detected | Drug excretion [35]: metabolite_detected | Drug excretion [36]: metabolite_detected | Drug metabolism [37]: metabolite_detected | Drug excretion [38]: metabolite_detected
